# Assay results from publication PMC9305210 (British Journal of Clinical Pharmacology, 2022).
# Key:
# Safety and tolerability = type: in vivo, human; settings: for tolerability: 100‐400 mg/day for up to 14 days, healthy subjects; for TEAE leading to discontinuation: one subject
# Procedure, shortened: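 Randomized, double-blind, placebo-controlled; cohorts of 8 (6:2) healthy adults given oral solution daily for a planned 14 days after ≥8 h fast, confined on site days −3 to 15 plus 1 follow-up day. Monitoring covered AEs, physical examination, BMI, vital signs, ECG and clinical laboratory tests. Subjects with ≥1 treatment-emergent AE counted across all subjects receiving at least one dose.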
# [1] = healthy subjects, cited from earlier work
# 24HC levels in the brain = settings: single oral administration in mice; cited from earlier work
# CH24H = settings: CH24H‐knockout mice vs wild‐type controls; cited from earlier work
# [2] = Soticlestat total, n = 30, listed as soticlestat
compound,measurement,setting,value
"O=C(c1cccnc1-c1ccncc1)N1CCC(O)(Cc2ccccc2)CC1 [Soticlestat, soticlestat]",Number of subjects (%) with TEAEs: Moderate,"Safety and tolerability; 100 mg QD, n = 6",0
same,Number of subjects (%) with TEAEs: Not related,"Safety and tolerability; 100 mg QD, n = 6",0
same,Number of subjects (%) with TEAEs: Related,"Safety and tolerability; 100 mg QD, n = 6",0
same,Number of subjects (%) with TEAEs: Severe,"Safety and tolerability; 100 mg QD, n = 6",0
same,Number of subjects (%): Deaths,"Safety and tolerability; 100 mg QD, n = 6",0
same,Number of subjects (%) with SAEs,"Safety and tolerability; 300 mg BID, n = 6",0
same,Number of subjects (%) with TEAEs,"Safety and tolerability; 300 mg BID, n = 6",5 (83.3)
same,Number of subjects (%) with TEAEs: Leading to discontinuation,"Safety and tolerability; 300 mg BID, n = 6",1 (16.7)
same,Number of subjects (%) with TEAEs: Mild,"Safety and tolerability; 300 mg BID, n = 6",5 (83.3)
same,Number of subjects (%) with TEAEs: Moderate,"Safety and tolerability; 300 mg BID, n = 6",0
same,Number of subjects (%) with TEAEs: Not related,"Safety and tolerability; 300 mg BID, n = 6",0
same,Number of subjects (%) with TEAEs: Related,"Safety and tolerability; 300 mg BID, n = 6",5 (83.3)
same,Number of subjects (%) with TEAEs: Severe,"Safety and tolerability; 300 mg BID, n = 6",0
same,Number of subjects (%): Deaths,"Safety and tolerability; 300 mg BID, n = 6",0
same,Number of subjects (%) with SAEs,"Safety and tolerability; 300 mg QD, n = 6",0
same,Number of subjects (%) with TEAEs,"Safety and tolerability; 300 mg QD, n = 6",1 (16.7)
same,Number of subjects (%) with TEAEs: Leading to discontinuation,"Safety and tolerability; 300 mg QD, n = 6",0
same,Number of subjects (%) with TEAEs: Mild,"Safety and tolerability; 300 mg QD, n = 6",1 (16.7)
same,Number of subjects (%) with TEAEs: Moderate,"Safety and tolerability; 300 mg QD, n = 6",0
same,Number of subjects (%) with TEAEs: Not related,"Safety and tolerability; 300 mg QD, n = 6",0
same,Number of subjects (%) with TEAEs: Related,"Safety and tolerability; 300 mg QD, n = 6",1 (16.7)
same,Number of subjects (%) with TEAEs: Severe,"Safety and tolerability; 300 mg QD, n = 6",0
same,Number of subjects (%): Deaths,"Safety and tolerability; 300 mg QD, n = 6",0
same,Number of subjects (%) with SAEs,"Safety and tolerability; 400 mg QD, n = 6",0
same,Number of subjects (%) with TEAEs,"Safety and tolerability; 400 mg QD, n = 6",5 (83.3)
same,Number of subjects (%) with TEAEs: Leading to discontinuation,"Safety and tolerability; 400 mg QD, n = 6",0
same,Number of subjects (%) with TEAEs: Mild,"Safety and tolerability; 400 mg QD, n = 6",4 (66.7)
same,Number of subjects (%) with TEAEs: Moderate,"Safety and tolerability; 400 mg QD, n = 6",1 (16.7)
same,Number of subjects (%) with TEAEs: Not related,"Safety and tolerability; 400 mg QD, n = 6",1 (16.7)
same,Number of subjects (%) with TEAEs: Related,"Safety and tolerability; 400 mg QD, n = 6",4 (66.7)
same,Number of subjects (%) with TEAEs: Severe,"Safety and tolerability; 400 mg QD, n = 6",0
same,Number of subjects (%): Deaths,"Safety and tolerability; 400 mg QD, n = 6",0
same,Number of subjects (%) with SAEs,"Safety and tolerability; 600 mg QD, n = 6",0
same,Number of subjects (%) with TEAEs,"Safety and tolerability; 600 mg QD, n = 6",3 (50.0)
same,Number of subjects (%) with TEAEs: Leading to discontinuation,"Safety and tolerability; 600 mg QD, n = 6",1 (16.7)
same,Number of subjects (%) with TEAEs: Mild,"Safety and tolerability; 600 mg QD, n = 6",2 (33.3)
same,Number of subjects (%) with TEAEs: Moderate,"Safety and tolerability; 600 mg QD, n = 6",0
same,Number of subjects (%) with TEAEs: Not related,"Safety and tolerability; 600 mg QD, n = 6",0
same,Number of subjects (%) with TEAEs: Related,"Safety and tolerability; 600 mg QD, n = 6",3 (50.0)
same,Number of subjects (%) with TEAEs: Severe,"Safety and tolerability; 600 mg QD, n = 6",1 (16.7)
same,Number of subjects (%): Deaths,"Safety and tolerability; 600 mg QD, n = 6",0
same,tolerability,Safety and tolerability,generally well tolerated
same,tolerability,Safety and tolerability; listed as soticlestat,well tolerated in most healthy subjects up to 400 mg daily
same,Number of subjects (%) with SAEs,"Safety and tolerability; Soticlestat total, n = 30",0
same,Number of subjects (%) with TEAEs,"Safety and tolerability; Soticlestat total, n = 30",14 (46.7)
same,Number of subjects (%) with TEAEs: Leading to discontinuation,"Safety and tolerability; Soticlestat total, n = 30",2 (6.7)
same,Number of subjects (%) with TEAEs: Mild,"Safety and tolerability; Soticlestat total, n = 30",12 (40.0)
same,Number of subjects (%) with TEAEs: Moderate,"Safety and tolerability; Soticlestat total, n = 30",1 (3.3)
same,Number of subjects (%) with TEAEs: Not related,"Safety and tolerability; Soticlestat total, n = 30",1 (3.3)
same,Number of subjects (%) with TEAEs: Related,"Safety and tolerability; Soticlestat total, n = 30",13 (43.3)
same,Number of subjects (%) with TEAEs: Severe,"Safety and tolerability; Soticlestat total, n = 30",1 (3.3)
same,Number of subjects (%): Deaths,"Safety and tolerability; Soticlestat total, n = 30",0
same,Number of subjects (%) with TEAEs,Safety and tolerability; [2],14
same,Number of subjects (%) with TEAEs: Related,Safety and tolerability; [2],13
same,"clinical laboratory (including hormones), vital signs, physical examination, eye examination or electrocardiographic findings",Safety and tolerability; all doses,No clinically significant findings
same,liver function test results,Safety and tolerability; all doses,No subjects had abnormal liver function test results
same,number of TEAE events considered related to soticlestat,Safety and tolerability; all doses,31
same,proportion of TEAEs transient and mild in intensity,Safety and tolerability; all doses,91%
same,serious AEs,Safety and tolerability; all doses,No serious AEs were reported
same,proportion of TEAEs transient and mild in intensity,"Safety and tolerability; all doses, listed as soticlestat",over 90%
same,outcome of TEAEs,Safety and tolerability; before study exit on day 15,reversible and resolved without treatment
same,TEAE leading to discontinuation,"Safety and tolerability; 300 mg BID (cohort 3), study day 9",mild event of confusional state
same,TEAE leading to discontinuation,"Safety and tolerability; 600 mg QD (cohort 4), study day 10",severe event of acute psychosis
same,total number of TEAEs reported,"Safety and tolerability; subjects administered soticlestat, all doses",45
same,tolerability of single doses,[1]; doses up to 1350 mg,well tolerated
same,circulating levels of 24HC,[1]; single rising doses,dose‐dependent reduction
same,24HC levels in the brain,24HC levels in the brain,dose‐dependent reduction in 24HC levels in the brain
same,soticlestat distribution in the brain,CH24H,substantially lower level of soticlestat distribution in the brain than wild‐type controls
